14-3-3 Bad inh – disrupts binding of bovine 14-3-3 zeta to phospho-Bad peptide | hit rate 0.71% among 220,000 | inhibition, % at 21.7 µM | AID 781 | P63103 | TR-FRET 14-3-3zeta/Dy647-pBad peptide displacement, 1 h;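 active = inhibition above about 70%, limit read from the data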;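 note: 0% = full 14-3-3 plus peptide FRET controls and 100% = background without 14-3-3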
RBBP9 inhibitor – blocks human serine hydrolase RBBP9 | AID 1515 | O75884 | hit rate 0.2% among 220,000 | recombinant RBBP9, FP-Rh probe fluorescence polarization | inhibition, % at 7.94 µM;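 active = inhibition above the campaign mean of all tested compounds plus 3 SD, cut at about 14% in these data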;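 note: plate controls were DMSO wells with RBBP9 for no effect and wells lacking RBBP9 protein for full effect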
Target sequence (O75884 whole entry, looked up): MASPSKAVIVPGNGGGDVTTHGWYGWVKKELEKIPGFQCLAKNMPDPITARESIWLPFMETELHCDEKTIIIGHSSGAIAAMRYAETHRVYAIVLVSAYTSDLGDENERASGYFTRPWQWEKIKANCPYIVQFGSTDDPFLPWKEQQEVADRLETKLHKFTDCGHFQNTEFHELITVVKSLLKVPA
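System: RBBP9 protein / Quantity: 2.5 µM RBBP9 dispensing solution, before mixing / Also added: Serine-hydrolase probe FP-Rh, 375 nM pre-mixing / Dosing: 7.94 µM single dose, 0.794% DMSO / Timing: enzyme-compound preincubation 30 min, then probe labeling 45 min, 25 °C / Signal: FP readout at 525/598 nm / Controls: DMSO-treated enzyme wells and wells lacking RBBP9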
EBV gp42 block – inhibitors of Epstein-Barr virus glycoprotein 42; Fluorescence polarization binding assay, mP read-out; hit rate 0.42% among 220,000; inhibition, % (tested at 21.74 µM); in the data active = inhibition above about 50%
Target sequence (Q1HVG2 whole entry, looked up): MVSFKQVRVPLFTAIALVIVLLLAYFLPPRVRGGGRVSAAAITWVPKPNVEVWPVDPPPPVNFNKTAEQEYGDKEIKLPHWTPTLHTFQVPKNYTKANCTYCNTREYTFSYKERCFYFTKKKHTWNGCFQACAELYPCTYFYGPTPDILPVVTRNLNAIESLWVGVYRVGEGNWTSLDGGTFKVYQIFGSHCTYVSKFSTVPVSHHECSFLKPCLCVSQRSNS
eIF4E-4G inh – eIF4E/eIF4G interaction inhibition in translation initiation; hit rate 0.37% among 220,000; TR-FRET eIF4E-eIF4GI(517-606) binding, 2 h; P63073+Q04637; inhibition, % at 21.7 µM;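 note: 0% = full FRET control wells and 100% = background wells lacking eIF4GI fragment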
p47phox inh – p47phox (human) inhibition; p47phox/p22phox peptide binding, fluorescence polarization, 2 h; inhibition, % at 24.7 µM; P14598; hit rate 0.53% among 220,000;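 note: 0% = p47phox with labelled peptide and 100% = labelled peptide alone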
WT yeast gro inh – growth inhibition of WT yeast, mitochondrial fusion screen | mitochondrial fusion phenotypic screen, WT strain | hit rate 2.1% among 190,000 | inhibition, % at 10 µM; in the data active = inhibition above about 58%; tested in S. cerevisiae
RBBP9 inh conf – human RBBP9 inhibition, confirmation; hit rate 36% among 410; inhibition, % at 7.94 µM; recombinant RBBP9, FP-Rh probe fluorescence polarization; shares compounds with RBBP9 inhibitor; AID 1537;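 active = inhibition above the hit cutoff derived for the primary screen, cut at about 15% in these data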;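 note: 0% = RBBP9 with DMSO and 100% = wells lacking RBBP9 protein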
An asterisk follows results filed as active; x = not tested or not shown. In the library only some 3.7% were active in any assay of this set; here they are far more common.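 Rule for the calls, unless noted: active = inhibition above about 30% (limit read from the data); inactive = the rest.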

SMILES	14-3-3 Bad inh	RBBP9 inhibitor	EBV gp42 block	eIF4E-4G inh	p47phox inh	WT yeast gro inh	others
O=C(c1ccc(Cl)cc1)C1CCCN(Cc2cccc3ncccc23)C1 (stereo unspecified)	-15	6	-3	-2	-9	19
CCCC(=O)NC(Oc1ccc(Cl)cc1Cl)C(Cl)(Cl)Cl (stereo unspecified)	88*	-7	-18	11	-32	-4
CC[N+](CC)(CC)CC	-1	x	6	-17	11	x
Cc1nc2c(c(=O)[nH]1)C(c1ccccc1Cl)c1c(c3ccccc3oc1=O)O2 (stereo unspecified)	-5	-7	-7	-11	-5	x
CC(C)N1CCN(c2ccc(O)cc2)CC1	-8	15*	-6	-7	7	-7	RBBP9 inh conf=-1
O=c1[nH]c(=O)n(-c2ccc(Br)cc2)c(O)c1C=NCCN1CCCCC1	0	6	-12	93*	5	x
CCN1/C(=C\C=C\C2=[N+](CC)c3ccccc3C2(C)C)C(C)(C)c2ccccc21	-8	100*	7	-8	-234	89	RBBP9 inh conf=-50
N[C@@H](Cc1c[nH]c2ccccc12)c1nnc(SCc2ccc(Cl)cc2)o1	15	-10	-12	3	-8	62*
Cc1cccc(-n2c(O)c(C=NCCN3CCCCC3)c(=O)[nH]c2=O)c1	-2	-10	-18	1	-2	x
COc1ccc(CC(=O)N2CCN(C)CC2)cc1OC	73*	-5	0	5	-19	-15
Cc1nn(Cc2ccccc2)c(Cl)c1C(=O)OCC(=O)N1CCCC1	-6	-2	-5	0	-8	-1
CCN1CCN(Cc2ccc(OC(F)(F)F)cc2)CC1	85*	-7	-12	0	-8	7
CC(Cc1cccs1)NCc1ccccc1 (stereo unspecified)	-2	-9	8	2	8	-6
O=c1[nH]c(=O)n(C2CCCCCC2)c(O)c1C=NC1CCN(Cc2ccccc2)CC1	10	-4	-10	-3	-12	4
O=C1NC(=O)C(=Cc2ccc(N3CCOCC3)o2)C(=O)N1	-20	-6	-229	2	58*	-14
CCC(C)n1c(O)c(C=NC(C)c2ccccc2)c(=O)[nH]c1=S (stereo unspecified)	5	16*	1	2	-7	x	RBBP9 inh conf=2
O=c1c2ccccc2nc(C[n+]2ccccc2)n1-c1cccc(C(F)(F)F)c1	8	-5	8	-1	3	6
CCCCN1C(=N)C(CC)(CC)C(=O)NC1=O	-10	-4	13	-8	-9	16
C#CC[N+]1(C)C2CCC1CC(O)C2 (stereo unspecified)	-12	4	-1	0	-2	-8
CCCC(=O)NC(Oc1ccc(OC)cc1)C(Cl)(Cl)Cl (stereo unspecified)	-11	6	-1	2	-4	5
Cc1ccc(S(=O)(=O)N(c2cc(Cl)c(O)c(Cl)c2)P(=O)(OC(C)C)OC(C)C)cc1	-11	-4	2	-5	9	-10
Cc1cc(C)c2c(c1)-c1cc(C)nn1C(c1cccnc1)N2 (stereo unspecified)	8	-1	-11	1	-10	16
Cc1cc(/C=C2\C(=O)NC(=O)N(c3cccc(Br)c3)C2=O)c(C)n1C	-22	-8	111*	0	-174	-34
C=CCn1c(O)c(/C=C2/C=CC=N2)c(=O)[nH]c1=O	-3	-7	-34	0	-8	-9
CCOC(=O)C1CCCN(c2ccc([N+](=O)[O-])c3nonc23)C1 (stereo unspecified)	-2	19*	127*	4	-243	9	RBBP9 inh conf=31*
O=C1NC(=S)NC(=O)C1=Cc1ccc2c(c1)CCN2CCCCl	33	-5	71*	25	-94	x
Oc1cc2c(cc1O)[C@H]1c3ccccc3CN[C@@H]1CC2	0	22*	-4	-3	-3	-4
CC(C)N(Cc1ccco1)/N=C/c1c(O)n(Cc2ccccc2)c(=O)[nH]c1=O	6	19*	-13	1	-6	x	RBBP9 inh conf=7
O=[N+]([O-])[N-][n+]1cnn(Cc2ccccc2)c1	-3	-7	6	3	6	3
CCOC(=O)c1nc2ccccc2c(=O)n1-c1ccc(C)cc1	8	2	-7	1	-18	x

Screening data (PubChem BioAssay)
